RanGTP-Imp inh = disruptors of Ran-importin-beta complex formation – biochemical, FRET, CFP-Ran, YFP-importin-beta, homogeneous, primary screen. cell-free CFP-Ran/YFP-importin-beta FRET ratio. inhibition, % (concentration not given with the values). 300,000 tested, 1.1% active;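 active = more than half of the replicate wells show a fall in the fluorescence ratio signal beyond about 16%, limit read from the data, passing the limit was not always enough; inconclusive = exactly half of the replicate wells pass the set limit; inactive = fewer than half of replicates pass the limit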;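 note: 0% = DMSO wells and 100% = Ran loaded with GDP instead of GTP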
Hck-Nef inh = blocks Nef-activated human Hck kinase; P08631; Recombinant Hck-YEEI plus Nef, Z-Lyte FRET kinase assay; inhibition, % at 20 µM; 220,000 tested, 0.68% active; AID 463187;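 active = Hck-Nef kinase inhibition above about 50%, limit read from the data; inactive = inhibition below that limit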;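 note: 0% = DMSO with Hck plus Nef and 100% = Hck alone without Nef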
Runt-SMMHC FRET = Runt domain-CBFb-SMMHC interaction inhibition | Q01196+Q13951 | Cerulean-Runt/Venus-CBFb-SMMHC FRET ratio 530/480, 1 h | 220,000 tested, 0.74% active | inhibition, % at 20 µM;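 active = mean inhibition across duplicate retests at 20 µM reaching about 50%, limit read from the data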;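 note: 0% = DMSO wells and 100% = wells with excess untagged CBFb-SMMHC; inhibitors lower the FRET ratio by blocking Runt binding to CBFb-SMMHC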
Target sequence (Q01196 whole entry, looked up, the tested form may be a part): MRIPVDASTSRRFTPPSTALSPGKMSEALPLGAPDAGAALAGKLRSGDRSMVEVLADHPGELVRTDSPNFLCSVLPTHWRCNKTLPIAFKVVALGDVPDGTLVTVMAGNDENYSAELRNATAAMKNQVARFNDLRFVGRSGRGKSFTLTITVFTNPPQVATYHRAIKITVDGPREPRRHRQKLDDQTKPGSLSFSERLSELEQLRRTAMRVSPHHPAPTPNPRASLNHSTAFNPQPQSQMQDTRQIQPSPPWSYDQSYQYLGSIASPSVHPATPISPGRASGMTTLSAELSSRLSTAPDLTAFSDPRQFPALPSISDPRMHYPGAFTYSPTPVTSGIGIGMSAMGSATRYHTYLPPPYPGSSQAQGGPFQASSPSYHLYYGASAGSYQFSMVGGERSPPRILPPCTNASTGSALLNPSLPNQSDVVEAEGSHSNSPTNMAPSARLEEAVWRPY
Target sequence (Q13951 whole entry, looked up, the tested form may be a part): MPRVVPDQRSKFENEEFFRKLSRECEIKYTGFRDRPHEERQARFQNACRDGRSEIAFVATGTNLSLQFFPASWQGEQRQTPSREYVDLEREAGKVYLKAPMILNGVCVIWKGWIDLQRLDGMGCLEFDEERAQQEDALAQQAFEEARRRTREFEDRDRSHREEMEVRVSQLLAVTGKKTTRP
Runt-CBFb FRET = Runt domain-CBFb interaction inhibition; inhibition, % at 20 µM; Cerulean-Runt/Venus-CBFb FRET ratio 530/480, 1 h; Q01196+Q13951; 220,000 tested, 0.46% active;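 active = inhibition over about 50% at 20 µM in the single-dose screen, limit read from the data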;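 note: 0% = DMSO wells and 100% = excess unlabeled CBFb competitor control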
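Measured by: fluorescence energy transfer, 422 nm excitation, 530/480 nm emission; test system: Cerulean-tagged RUNX1 Runt domain (FRET donor) fusion protein; buffer or medium: Tris pH 7.5 buffer with BSA; compound: one dose, 20 µM compound, 1% DMSO; times: two 1 h room-temperature incubations shielded from light; benchmarks: unlabeled CBFb 5 µM, positive control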
YIC FRET counter = counter-screen for RanGTP-importin-beta inhibitors: YIC FRET probe; Purified YIC probe, intramolecular FRET ratio YFP/CFP; IC50, µM; shares compounds with RanGTP-Imp inh; 1,000 tested, 40% active;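 active = fitted half-maximal inhibitory concentration no more than tenfold above the top dose tested; inconclusive = flat fit with 30 to 70% activity, or poor fit; inactive = half-maximal concentration beyond tenfold above the top dose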
Starred values were filed as active, the others as inactive; ? = inconclusive; · = not tested or not shown. Rows were chosen to be rich in hits. Some 1.9% of all compounds tested hit in one or more screens of this group.

SMILES | RanGTP-Imp inh | Hck-Nef inh | Runt-SMMHC FRET | Runt-CBFb FRET | YIC FRET counter
Cc1cc(C)c2c(n1)nn1c(NCCCN(C)C)cc(C)nc21 | 30.2* | 32.6 | 63.8* | 22.0 | 26.7*
Cc1cccc2cc(C#N)c(SCC(=O)NCC3CCCO3)nc12 (stereo unspecified) | 2.9 | 0.8 | -0.7 | -2.8 | ·
COc1cccc(-n2c(N)c(C(=O)Nc3c(C)n(C)n(-c4ccccc4)c3=O)c3nc4ccccc4nc32)c1 | -3.9 | 43.7 | -106.3 | 9.5 | ·
COc1ccc(CCNc2oc(-c3ccco3)nc2C#N)cc1 | 26.2* | 0.2 | 0.2 | -1.9 | >50
COc1ccc(C2NC(C(=O)O)Cc3c2[nH]c2ccccc32)cc1CN1CCN(c2ccc(F)cc2)CC1 (stereo unspecified) | 23.6* | 14.3 | 38.0 | 7.8 | 8.57*
Cc1cccn2c(=O)c(C=O)c(Cl)nc12 | ? | 0.0 | 0.5 | 3.7 | ·
Cc1c(CC(=O)N2CCN(C(=O)C3COc4ccccc4O3)CC2)c(=O)oc2cc(O)c(Cl)cc12 (stereo unspecified) | 43.8* | · | · | · | 2.9*
COc1cccc(CNC(=O)CCCC(=O)NC(C)CCc2ccccc2)c1 (stereo unspecified) | 6.0 | · | · | · | ·
O=C(O)c1ccccc1C(=O)Nc1ccc(Br)c2cccnc12 | 17.1* | 6.4 | 3.6 | 16.0 | >50
CN(C)S(=O)(=O)c1ccc(S(=O)(=O)Nc2ccc3c(c2)oc2ccccc23)cc1 | 1.1 | -0.1 | 1.2 | -2.8 | ·
CSc1nsc(/C=C/Nc2ccc(C)cc2)c1C#N | 23.8* | 3.5 | -6.3 | 2.7 | >50
Cc1cnc(C(=O)Nc2ccc(S(=O)(=O)N(C(C)C)C(C)C)cc2)cn1 | 19.7* | · | · | · | >50
CN(C)/C=N/c1nc2nccc(-c3cccs3)n2n1 | 16.7* | 22.1 | 10.2 | 2.3 | 13.8*
COc1ccc(C2/C(=C(/O)c3ccc4c(c3)CC(C)O4)C(=O)C(=O)N2CCN2CCOCC2)cc1OC (stereo unspecified) | -0.8 | · | · | · | ·
N#Cc1c(C#N)c(-c2ccccc2)n(-c2ccccc2)c1N | 1.1 | -0.5 | -5.0 | -0.9 | ·
CCn1cc(C(=O)NCCC(=O)NCCCO)c(=O)c2cc3c(cc21)OCO3 | -6.0 | · | · | · | ·
N#CC(C(=O)NC1CCCCC1)c1nc2ccccc2nc1N1CCOCC1 (stereo unspecified) | · | · | -97.0 | -6.7 | ·
CSc1nsc2nc(=O)c(/C=C3\C=Nc4ccccc43)c(N)n12 | 26.2* | -0.4 | 51.1* | 13.5 | 28.2*
N=C(N)SCc1nc2ccccc2c(=O)n1-c1ccccc1Cl | 26.1* | 0.7 | 0.5 | 0.4 | >50
O=C(O)c1c2c(nc3ccccc13)/C(=C/c1ccc(OC(F)F)cc1)CCC2 | 30.8* | · | · | · | >50
CC(C)S(=O)(=O)c1nsc2nc(=O)c(/C=C3\C=Nc4ccccc43)c(N)n12 | 30.5* | 1.7 | 79.8* | 35.4 | 9.72*
COC(=O)C1=CN(Cc2cccs2)C=C(C(=O)OC)C1c1ccc(OC)cc1OC | 39.9* | 67.7* | 91.1* | 105.2* | 6.99*
CN(C)c1oc(-c2cccs2)nc1C#N | 23.7* | 1.0 | -2.3 | 0.8 | >50
O=C(NCCCO)/C(=C\c1ccco1)NC(=O)c1ccco1 | -0.7 | · | · | · | ·
COc1cc(-c2nc3cnccn3c2Nc2ccc(C(C)C)cc2)ccc1O | 31.5* | -2.1 | 11.0 | 1.5 | >50
SMILES | RanGTP-Imp inh | Hck-Nef inh | Runt-SMMHC FRET | Runt-CBFb FRET | YIC FRET counter
O=C1N=c2ccccc2=C1c1sc(=S)n(-c2ccc(O)cc2)c1O | -1.9 | 10.9 | -6.2 | -4.8 | ·
Cc1ccc(S(=O)(=O)N(C(=O)c2ccco2)c2cc3sc(=O)oc3c3ccccc23)cc1 | 1.9 | 0.5 | 36.8 | 11.4 | ·
COc1ccc(C(=O)N/N=C/c2c(CO)cnc(C)c2O)cc1 | 21.7* | -8.5 | 88.4* | 3.5 | 1.52*
O=C(c1ccco1)N1CCN(c2cc(=O)n(-c3ccc(Cl)cc3)c(=O)[nH]2)CC1 | 48.0* | 0.1 | 2.5 | 0.1 | >50
COc1ccc2c(C)c(C(=O)N3CC[C@@H](N4CCC(O)CC4)[C@H](O)C3)oc2c1 | 16.0* | · | · | · | >50
COc1ccc(S(=O)(=O)Nc2ccc3c(c2)OCCO3)cc1OC | -2.6 | · | · | · | ·
CC(C)(C)OC(=O)C(C)(C)Sc1nnc(N)s1 | -2.1 | 12.4 | 2.3 | 1.1 | ·
Cc1c(C(=O)NC2CCCc3ccccc32)cccc1[N+](=O)[O-] (stereo unspecified) | -2.8 | · | · | · | ·
Cc1ccc2nc(N3CCN(Cc4nnnn4Cc4ccccc4)CC3)c(C#N)cc2c1 | 16.8* | 3.8 | 61.7* | 25.9 | 22.1*
CCOC(=O)CNC(=O)C1CCN(S(=O)(=O)c2ccc(-c3nn[nH]n3)cc2)CC1 | 4.5 | · | · | · | ·
Clc1ccc(CCNc2ncnc3nc[nH]c23)cc1 | · | 28.5 | 1.4 | 2.2 | ·
O=C(N/N=C/c1ccc2c(c1)OCO2)c1ccc(NS(=O)(=O)c2cccs2)cc1 | 1.9 | -7.0 | -1.0 | 0.6 | ·
Cc1nnc(Sc2nc3c(c(=O)n(C)c(=O)n3C)n2Cc2ccccc2Cl)s1 | 17.3* | 8.8 | · | · | >50
CCc1ccc(NC(=O)CNC(=O)[C@@H]2Cc3ccccc3CN2C(=O)OC(C)(C)C)cc1 | 4.4 | · | · | · | ·
CC(C)c1ccc(CN2CCC(Oc3ccc(C(=O)N4CCCC4)cc3)CC2)cc1 | 21.1* | · | · | · | >50
COc1ccccc1C1C(C(N)=O)=C(C)Nc2ncnn21 (stereo unspecified) | 23.2* | 6.7 | 2.5 | -0.4 | >50
CC(=O)Cn1nnc2sc(-c3ccccc3)cc2c1=O | ? | 27.5 | 2.8 | -2.0 | ·
Cc1cccc(N2C(=O)/C(=C/c3cccnc3)SC2=S)c1 | 19.2* | 22.9 | 0.7 | 2.5 | >50
CCN(CC)Cc1c(CC(C)C)oc(C)c1C(=O)O | 21.4* | -0.1 | -4.4 | 3.0 | >50
O=C(Nc1ccc(OCc2ccccc2)cc1)Nc1ccccc1C(=O)NCCCN1CCOCC1 | -0.4 | 14.6 | -3.4 | -3.9 | ·
CCCCN(C)C(=O)c1cccc(OC2CCN(CC(C)(C)C)CC2)c1 | 17.2* | · | · | · | >50
Cc1ccc(S(=O)(=O)NC(C(=O)Oc2ccc3ccc(=O)oc3c2)c2ccccc2)cc1 (stereo unspecified) | 20.4* | 57.8* | 160.0* | 84.7* | 28.1*
CC(C)(C)Nc1nc(SCC(=O)Nc2ccccc2)nc(N2CCOCC2)n1 | 21.5* | 20.3 | 3.2 | -2.8 | >50
O=C(NCCS(=O)(=O)NCCCc1ccccc1)c1ccccc1 | 5.1 | · | · | · | ·
O=C(CCC1CCCCC1)NCCS(=O)(=O)N1CCN(c2ccccc2)CC1 | 2.1 | · | · | · | ·
SMILES | RanGTP-Imp inh | Hck-Nef inh | Runt-SMMHC FRET | Runt-CBFb FRET | YIC FRET counter
Cc1cc(C(=O)N/N=C2\CC(=O)CC(C)(C)C2)n[nH]1 | 16.2* | -1.9 | -8.6 | -0.6 | >50
S=c1[nH]c2ccccc2o1 | -1.0 | 7.1 | 2.8 | 6.3 | ·
Cc1nnc(SCC(=O)NC(=O)Nc2ccc3c(c2)OCCO3)n1N | 5.8 | -1.2 | -8.1 | -0.8 | ·
CCOC(=O)C(CC(=O)Nc1nc(C(C)=O)c(C)s1)C(C)c1ccccc1 (stereo unspecified) | -2.9 | · | · | · | ·
CCc1ccc(CN2CCC(Oc3ccc(C(=O)N4CCCC4)cc3)CC2)cc1 | 3.8 | · | · | · | ·
Cc1ccc2nc(N3CCN(C)CC3)c(C#N)cc2c1 | 5.9 | 4.5 | 11.7 | 3.6 | ·
CC1=C(C(=O)OC(C)C)C(c2cccnc2)C2=C(CC(C)(C)CC2=O)N1 (stereo unspecified) | 18.7* | 34.1 | 101.7* | 77.4* | 23.2*
COc1ccccc1NC(=S)NC1CCC(CC2CCC(NC(=S)Nc3ccccc3OC)CC2)CC1 (stereo unspecified) | 1.2 | -0.3 | -5.0 | 2.5 | ·
